Data from ChEMBL document CHEMBL3272077, “11,12-Secoprostaglandins. 2. N-acyl-N-alkyl-7-aminoheptanoic acids” (1977).

Legend:
Mus musculus [1] = organism: Mus musculus; assay: Stimulation of prostanoid receptor-mediated cAMP accumulation in Charles River CD-1 mouse ovary at 10 ug/ml after 30 mins relative to control; type: tissue-based; conditions: Female gonad
Method in brief: (§1)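 Mouse ovaries incubated 1 h at 37 °C with shaking to build an intracellular ATP-14C pool. Then 0.2 ml 0.05 M theophylline in 0.15 M NaCl and test compound in Me2SO were added, followed by 30 min at 37 °C. Stopped with 10% trichloroacetic acid and homogenized. cAMP-14C was isolated from the supernatant ending with paper chromatography. Result is fold increase, treated over untreated ovaries.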

Mus musculus [2] = organism: Mus musculus; assay: Stimulation of prostanoid receptor-mediated cAMP accumulation in Charles River CD-1 mouse ovary at 25 ug/ml after 30 mins relative to control; type: tissue-based; conditions: Female gonad; method in brief: as §1
Mus musculus [3] = organism: Mus musculus; assay: Stimulation of prostanoid receptor-mediated cAMP accumulation in Charles River CD-1 mouse ovary at 100 ug/ml after 30 mins relative to control; type: tissue-based; conditions: Female gonad; method in brief: as §1
Mus musculus [4] = organism: Mus musculus; assay: Stimulation of prostanoid receptor-mediated cAMP accumulation in Charles River CD-1 mouse ovary at 1 ug/ml after 30 mins relative to control; type: tissue-based; conditions: Female gonad; method in brief: as §1
Canis familiaris = assay: Increase in renal blood flow in anesthetized dog at 0.25 mg/kg/min infused into thoracic aorta (reference value: 188 ml/min); type: functional, Canis lupus familiaris
Mus musculus [5] = organism: Mus musculus; assay: Stimulation of prostanoid receptor-mediated cAMP accumulation in Charles River CD-1 mouse ovary at 0.05 ug/ml after 30 mins relative to control; type: tissue-based; conditions: Female gonad; method in brief: as §1
Mus musculus [6] = organism: Mus musculus; assay: Stimulation of prostanoid receptor-mediated cAMP accumulation in Charles River CD-1 mouse ovary at 0.1 ug/ml after 30 mins relative to control; type: tissue-based; conditions: Female gonad; method in brief: as §1

Row | SMILES | fold change (FC) (Mus musculus [1]) | fold change (FC) (Mus musculus [2]) | fold change (FC) (Mus musculus [3]) | fold change (FC) (Mus musculus [4]) | Activity (Canis familiaris) | fold change (FC) (Mus musculus [5]) | fold change (FC) (Mus musculus [6])
1 | CCCCCC(O)CCCN(CCCCCCC(=O)[O-])C(N)=O.[Na+] (stereo not drawn) | 23 | 43 | 40 | 2 | 258 mL/min |  | 
2 | CCCCCC(O)CCCC(CCCCCCC(=O)O)C(C)=O (stereo not drawn) | 11 | 14 | 23 | 2 |  |  | 
3 | CCCCC[C@H](O)CC[C@H]1CCC(=O)[C@@H]1CCCCCCC(=O)O | 25 | 26 |  | 10 |  |  | 
4 | C=CC(=O)N(CCCCCCCCC)CCCCCCC(=O)O | 2 | 7 | 11 |  |  |  | 
5 | CCCCC[C@H](O)/C=C/[C@H]1[C@H](O)CC(=O)[C@@H]1CCCCCCC(=O)O |  |  |  | 54 |  | 29 | 25
6 | CCCCCC(C)(O)CCCN(CCCCCCC(=O)O)C(N)=O (stereo not drawn) | 3 | 8 | 22 |  |  |  | 
7 | CCCCCCCCC(C)N(CCCCCCC(=O)O)C(C)=O (stereo not drawn) |  | 3 | 4 |  |  |  | 
8 | CCCCCC(O)CCCN(CCCCCCC(=O)O)C(C)=O (stereo not drawn) | 10 | 17 | 17 |  |  |  | 
9 | CCCCCCCCC(C)N(CCCCCCC(=O)O)C(N)=O (stereo not drawn) | 9 | 16 | 17 |  |  |  | 
10 | CCCCCCCCCN(CCCCCCC(=O)O)C(N)=O | 15 | 16 | 25 |  |  |  | 
11 | CCCCCCCCC(c1ccccc1)N(CCCCCCC(=O)O)C(C)=O (stereo not drawn) |  | 1 | 1 |  |  |  | 
12 | CCCCCC(O)CCCN(CCCCCCC(=O)O)C(N)=S (stereo not drawn) | 4 | 16 | 26 |  |  |  | 
13 | CCCCCC(O)CCCN(C#N)CCCCCCC(=O)O (stereo not drawn) | 4 | 18 | 31 |  |  |  | 
14 | CCCCCC(O)/C=C/CN(CCCCCCC(=O)O)C(N)=O (stereo not drawn) | 14 | 19 | 26 |  |  |  | 
